Assay results as given in ChEMBL document CHEMBL5705899 (Biochem J, 2014).
Values belong to the molecule of their own block, whether it stands above or below them. Activity calls are given as the source filed them. No cut-off for these calls is given here.

Key:
U2OS [1] = assay: Inhibition of PI3K in human U2OS cells expressing FLAG-tagged SGK3 assessed as reduction in SGK3 activity at 0.5 uM using cross peptide as substrate incubated for 1 to 2 mins in presence of [gamma-32P]-ATP by radioactive assay; assay type: cell-based; conditions: time 1-2 min
U2OS [2] = assay: Inhibition of PI3K in human U2OS cells expressing FLAG-tagged SGK3 assessed as reduction in SGK3 phosphorylation at S486 residues 0.5 uM after 1 hr by immunoblot analysis; assay type: cell-based
How it was run: (§1)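 FLAG-SGK3 U2OS Flp-In cells (doxycycline-induced) treated for 1 h with class I PI3K inhibitor, 0.5 μM or a dose series as indicated. Lysed in phosphatase-inhibitor buffer, clarified at 16000 g for 10 min at 4°C, Bradford-normalized. Akt, PRAS40 and 4EBP1 phosphosites were read by immunoblot, and SGK3 sites on anti-FLAG immunoprecipitates, with ECL film detection.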

[3] = biological target: Phosphatidylinositol 3-kinase catalytic subunit type 3 (Homo sapiens) (UniProt Q8NEB9); assay: Inhibition of Vps34 in human U2OS cells expressing GFP-2xFYVEHrs assessed as reduction in PtdIns(3)P level in endosome at 0.5 uM incubated for 1 hr by Alexa Fluor 488 staining based fluorescence microscopic analysis relative to control
How it was run: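 U2OS clone with low stable expression of lentiviral GFP–2×FYVEHrs; 1 h inhibitor exposure. Permeabilized by a freeze–thaw in liquid nitrogen, then fixed in 4% paraformaldehyde, stained with anti-GFP plus Alexa Fluor 488 secondary and DAPI. Ten random fields of 20–25 cells each; fluorescence per cell (field total/cell count) expressed relative to DMSO, mean±S.D.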

U2OS [4] = assay: Inhibition of PI3K in human U2OS cells expressing FLAG-tagged SGK3 assessed as reduction in SGK3 phosphorylation at T320 residues 0.5 uM after 1 hr by immunoblot analysis; assay type: cell-based; how it was run: as §1
U2OS [5] = assay: Inhibition of PI3K in human U2OS cells expressing FLAG-tagged SGK3 assessed as reduction in SGK3 phosphorylation at T320 residues 0.5 uM after 1 to 2 mins by immunoblot analysis; assay type: cell-based; conditions: time 1-2 min
U2OS [6] = assay: Inhibition of PI3K in human U2OS cells expressing FLAG-tagged SGK3 assessed as reduction in 4EBP1 phosphorylation S65 residues at 0.5 uM 1 hr by immunoblot analysis; assay type: cell-based; how it was run: as §1
U2OS [7] = assay: Inhibition of PI3K in human U2OS cells expressing FLAG-tagged SGK3 assessed as reduction in NDRG1 phosphorylation at T346 residues at 0.5 uM 1 hr by immunoblot analysis; assay type: cell-based
U2OS [8] = assay: Inhibition of PI3K in human U2OS cells expressing FLAG-tagged SGK3 assessed as reduction in SGK3 phosphorylation at S486 residues 0.5 uM after 1 to 2 mins by immunoblot analysis; assay type: cell-based; conditions: time 1-2 min
[9] = biological target: Phosphatidylinositol 3-kinase catalytic subunit type 3 (Homo sapiens) (UniProt Q8NEB9); assay: Inhibition of Vps34 in human U2OS cells expressing C-terminal tagged-SGK3 assessed as reduction in SGK3 level in endosome at 0.5 uM incubated for 1 hr by Alexa Fluor 594 staining based fluorescence microscopic analysis; assay type: subcellular
U2OS [10] = assay: Inhibition of PI3K in human U2OS cells expressing FLAG-tagged SGK3 assessed as reduction in PRAS40 phosphorylation T246 residues at 0.5 uM 1 hr by immunoblot analysis; assay type: cell-based; how it was run: as §1
U2OS [11] = assay: Inhibition of PI3K in human U2OS cells expressing FLAG-tagged SGK3 assessed as reduction in AKT phosphorylation S473 residues at 0.5 uM 1 hr by immunoblot analysis; assay type: cell-based; how it was run: as §1
U2OS [12] = assay: Inhibition of PI3K in human U2OS cells expressing FLAG-tagged SGK3 assessed as reduction in AKT phosphorylation T308 residues at 0.5 uM 1 hr by immunoblot analysis; assay type: cell-based; how it was run: as §1
U2OS [13] = assay: Inhibition of PI3K in human U2OS cells expressing FLAG-tagged SGK3 assessed as reduction in 4EBP1 phosphorylation T37/T46 residues at 0.5 uM 1 hr by immunoblot analysis; assay type: cell-based; how it was run: as §1
U2OS [14] = assay: Inhibition of PI3K in human U2OS cells expressing GFP-PHAkt1 assessed as reduction in IGF-stimulated PtdIns(3,4,5)P3/PtdIns(3,4)P2 level in endosome at 0.5 uM pre incubated for 1 hr followed by IGF stimulation and measured after 15 mins by Alexa Fluor 488 staining based fluorescence microscopic analysis; assay type: subcellular; conditions: time 1.25 hrs
[15] = biological target: Serine/threonine-protein kinase mTOR (Homo sapiens) (UniProt P42345); assay: Inhibition of mTOR in human U2OS cells expressing FLAG-tagged SGK3 assessed as reduction in 4EBP1 phosphorylation S65 residues at 0.1 uM 1 hr by immunoblot analysis; assay type: cell-based
How it was run: (§2)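 Doxycycline-induced FLAG-SGK3 U2OS Flp-In cells exposed to 0.1 μM mTOR inhibitor for 1 h. Clarified lysates immunoblotted for 4EBP1 phosphosites (Thr37/Thr46, Ser65), ECL film detection.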

[16] = biological target: Serine/threonine-protein kinase mTOR (Homo sapiens) (UniProt P42345); assay: Inhibition of mTOR in human U2OS cells expressing FLAG-tagged SGK3 assessed as reduction in 4EBP1 phosphorylation T37/T46 residues at 0.1 uM 1 hr by immunoblot analysis; assay type: cell-based; how it was run: as §2
U2OS [17] = assay: Inhibition of PI3K in human U2OS cells expressing FLAG-tagged SGK3 assessed as reduction in AKT phosphorylation T308 residues at 0.01 to 0.5 uM 1 hr by immunoblot analysis; assay type: cell-based; conditions: dose 0.01-0.5 µM; how it was run: as §1
U2OS [18] = assay: Inhibition of PI3K in human U2OS cells expressing FLAG-tagged SGK3 assessed as reduction in 4EBP1 phosphorylation S65 residues at 0.01 to 0.5 uM 1 hr by immunoblot analysis; assay type: cell-based; conditions: dose 0.01-0.5 µM; how it was run: as §1
U2OS [19] = assay: Inhibition of PI3K in human U2OS cells expressing FLAG-tagged SGK3 assessed as reduction in PRAS40 phosphorylation T246 residues at 0.01 to 0.5 uM 1 hr by immunoblot analysis; assay type: cell-based; conditions: dose 0.01-0.5 µM; how it was run: as §1
U2OS [20] = assay: Inhibition of PI3K in human U2OS cells expressing FLAG-tagged SGK3 assessed as reduction in 4EBP1 phosphorylation T37/T46 residues at 0.01 to 0.5 uM 1 hr by immunoblot analysis; assay type: cell-based; conditions: dose 0.01-0.5 µM; how it was run: as §1
U2OS [21] = assay: Inhibition of PI3K in human U2OS cells expressing FLAG-tagged SGK3 assessed as reduction in AKT phosphorylation S473 residues at 0.01 to 0.5 uM 1 hr by immunoblot analysis; assay type: cell-based; conditions: dose 0.01-0.5 µM; how it was run: as §1
[22] = biological target: T1, 3-phosphoinositide-dependent protein kinase 1 (Homo sapiens) (UniProt O15530); assay: Inhibition of PDK1 in human U2OS cells expressing FLAG-tagged SGK3 assessed as reduction in SGK3 activity at 1 uM using cross peptide as substrate incubated for 30 mins in presence of [gamma-32P]-ATP by radioactive assay; assay type: cell-based
T1 sequence (whole entry): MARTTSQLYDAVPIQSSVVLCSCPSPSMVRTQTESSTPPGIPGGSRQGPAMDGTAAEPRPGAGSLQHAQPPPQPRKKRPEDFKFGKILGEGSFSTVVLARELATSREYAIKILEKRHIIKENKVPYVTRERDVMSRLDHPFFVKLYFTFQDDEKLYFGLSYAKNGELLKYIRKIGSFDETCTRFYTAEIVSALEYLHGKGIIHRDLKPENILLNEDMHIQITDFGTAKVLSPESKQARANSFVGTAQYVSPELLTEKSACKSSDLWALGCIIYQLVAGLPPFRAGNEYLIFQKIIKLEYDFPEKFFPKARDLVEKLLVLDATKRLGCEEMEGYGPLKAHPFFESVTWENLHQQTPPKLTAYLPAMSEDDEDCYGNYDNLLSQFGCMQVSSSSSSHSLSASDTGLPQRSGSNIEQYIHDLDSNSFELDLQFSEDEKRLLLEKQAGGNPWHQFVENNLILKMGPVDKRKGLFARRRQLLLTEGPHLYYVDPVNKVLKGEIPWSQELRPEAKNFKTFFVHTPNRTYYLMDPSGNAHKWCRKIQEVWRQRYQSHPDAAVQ
How it was run: (§3)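 U2OS Flp-In cells with doxycycline-induced (0.01 mg/ml, 24 h) full-length SGK3 carrying a C-terminal FLAG tag; treated with 1 μM inhibitor for 1 h. Lysis, anti-FLAG immunoprecipitation, washes (high-salt lysis buffer, lysis buffer, 50 mM Tris pH 7.5/0.1 mM EGTA). IP kinase assay: 30 μM Crosstide, 0.1 mM [γ-32P]ATP, 10 mM Mg acetate, 30 min. Phosphosites then immunoblotted, ECL. Triplicate reactions.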

[23] = biological target: T1, 3-phosphoinositide-dependent protein kinase 1 (Homo sapiens); assay: Inhibition of PDK1 in human U2OS cells expressing FLAG-tagged SGK3 assessed as reduction in SGK3 phosphorylation at S486 residues at 1 uM after 1 hr by immunoblot analysis; assay type: cell-based; how it was run: as §3
[24] = biological target: T1, 3-phosphoinositide-dependent protein kinase 1 (Homo sapiens); assay: Inhibition of PDK1 in human U2OS cells expressing FLAG-tagged SGK3 assessed as reduction in SGK3 phosphorylation at T320 residues at 1 uM after 1 hr by immunoblot analysis; assay type: cell-based; how it was run: as §3

Phosphatidylinositol 3-kinase catalytic subunit type 3 (Homo sapiens), sequence (Q8NEB9 whole entry): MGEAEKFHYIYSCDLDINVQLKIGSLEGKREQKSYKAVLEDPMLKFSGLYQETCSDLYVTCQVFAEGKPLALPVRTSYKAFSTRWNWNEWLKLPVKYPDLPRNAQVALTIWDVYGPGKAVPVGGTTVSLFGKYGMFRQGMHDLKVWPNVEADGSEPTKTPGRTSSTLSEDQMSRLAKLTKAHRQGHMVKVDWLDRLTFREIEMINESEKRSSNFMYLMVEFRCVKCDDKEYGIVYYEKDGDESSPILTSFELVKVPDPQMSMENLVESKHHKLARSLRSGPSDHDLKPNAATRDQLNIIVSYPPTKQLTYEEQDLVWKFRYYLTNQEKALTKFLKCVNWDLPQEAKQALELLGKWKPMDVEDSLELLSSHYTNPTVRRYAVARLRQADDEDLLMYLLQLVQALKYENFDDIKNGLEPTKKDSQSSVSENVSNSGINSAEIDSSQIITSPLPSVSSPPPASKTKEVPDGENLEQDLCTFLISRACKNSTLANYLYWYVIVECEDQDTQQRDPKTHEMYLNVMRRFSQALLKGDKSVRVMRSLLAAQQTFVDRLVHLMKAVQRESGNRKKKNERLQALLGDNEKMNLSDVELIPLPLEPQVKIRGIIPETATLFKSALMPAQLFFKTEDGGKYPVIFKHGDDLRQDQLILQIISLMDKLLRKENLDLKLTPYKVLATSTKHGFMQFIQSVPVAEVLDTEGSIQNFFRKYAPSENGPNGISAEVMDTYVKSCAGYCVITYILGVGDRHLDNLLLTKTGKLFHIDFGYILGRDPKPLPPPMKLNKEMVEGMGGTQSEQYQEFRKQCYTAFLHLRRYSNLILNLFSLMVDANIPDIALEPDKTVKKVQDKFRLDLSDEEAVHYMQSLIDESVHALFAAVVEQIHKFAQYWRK

inhibition [3]: inactive | inhibition [9]: inactive | inhibition (U2OS [14]): Active
SMILES: CS(=O)(=O)N1CCN(Cc2cc3nc(-c4cccc5[nH]ncc45)nc(N4CCOCC4)c3s2)CC1
inhibition (U2OS [1]): Active | inhibition (U2OS [2]): Active | inhibition (U2OS [4]): Active | inhibition (U2OS [5]): Active | inhibition (U2OS [6]): inactive | inhibition (U2OS [7]): Active | inhibition (U2OS [8]): Active | inhibition (U2OS [10]): Active | inhibition (U2OS [11]): Active | inhibition (U2OS [12]): Active | inhibition (U2OS [13]): inactive

inhibition [15]: Active | inhibition [16]: Active
SMILES: COc1ccc(-c2ccc3c(N4CCOC[C@@H]4C)nc(N4CCOC[C@@H]4C)nc3n2)cc1CO

SMILES: Nc1cc(C(F)(F)F)c(-c2cc(N3CCOCC3)nc(N3CCOCC3)n2)cn1
inhibition (U2OS [17]): Active | inhibition (U2OS [18]): inactive | inhibition (U2OS [19]): Active | inhibition (U2OS [20]): inactive | inhibition (U2OS [21]): Active

inhibition [22]: Active | inhibition [23]: Active | inhibition [24]: Active
SMILES: CNc1nc(-c2ccc3c(N)n[nH]c3c2)cc(N2C[C@@H](C(=O)NC3CCCCC3)CC[C@H]2C)n1
